These results are taken from ChEMBL document CHEMBL3808367, “Novel HIV-1 Non-nucleoside Reverse Transcriptase Inhibitor Agents: Optimization of Diarylanilines with High Potency against Wild-Type and Rilpivirine-Resistant E138K Mutant Virus” (J Med Chem, 2016).

The test system of data set [1] is Human immunodeficiency virus 1. In words: Antiviral activity against HIV1 NL4-3 assessed as inhibition of viral infection in human TZM-bl cells measured after 1 day by luciferase reporter gene assay. Type of data set: functional, organism-based. The conditions noted are these: Human immunodeficiency virus 1, NL4-3, TZM-bl, 24 h.
Data set [2] can be described thus: Selectivity index, ratio of CC50 for human TZM-bl cells to EC50 for HIV1 3B infected in human MT2 cells. The data set is classed as toxicity, cell-based.
The nature of data set [3]: Cytotoxicity against human TZM-bl cells assessed as reduction in cell viability after 1 day by CytoTox-Glo assay. The conditions noted are these: tzm, 24 h. The data set is classed as cell-based. Put shortly: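 TZM-bl cells exposed to graded compound concentrations for 1 day, run in parallel with the antiviral assay. Viability read by CytoTox-Glo following the manufacturer's protocol.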

The test system of data set [4] is Human immunodeficiency virus 1. In words: Antiviral activity against […] resistant HIV1 A17 harboring reverse transcriptase K103N/Y181C double mutant infected in human MT2 cells measured on day 4 post infection by p24 ELISA method. The data set is classed as functional, organism-based. The conditions noted are these: Human immunodeficiency virus 1, A17, MT2, 96 h. The procedure, abridged: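 MT-2 cells (10^4 per well) were infected with 100 TCID50 of IIIB or A17 in RPMI 1640 with 10% FBS, with or without graded compound concentrations, overnight. Medium was then replaced with compound-free medium. On day 4, supernatant was mixed with an equal volume of 5% Triton X-100 and p24 was quantified by ELISA. EC50 was calculated from percent inhibition of p24 production.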

The test system of data set [5] is Human immunodeficiency virus 1. The data set can be described thus: Antiviral activity against HIV1 3B infected in human MT2 cells measured on day 4 post infection by p24 ELISA method. The data set is classed as functional, organism-based. As to conditions: Human immunodeficiency virus 1, 3B, MT2, 96 h.
Data set [6] relates to Human immunodeficiency virus 1. The data set can be described thus: Antiviral activity against rilpivirine resistant HIV1 harboring reverse transcriptase E138K mutant assessed as inhibition of viral infection in human TZM-bl cells measured after 1 day by luciferase reporter gene assay. Type of data set: functional, organism-based. As to conditions: Human immunodeficiency virus 1, TZM-bl, 24 h.

Data set [7] has as its system Human immunodeficiency virus 1. The data set can be described thus: Resistance index, ratio of EC50 for […] resistant HIV1 A17 harboring reverse transcriptase K103N/Y181C double mutant infected in human MT2 cells to EC50 for HIV1 3B infected in human MT2 cells. Type of data set: functional. Put shortly:
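Fold change is EC50 against A17 (K103N/Y181C) divided by EC50 against IIIB. Both are from the MT-2 assay: 100 TCID50 virus, overnight exposure to compound, then compound-free medium, and day-4 p24 ELISA.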

Data set [8] has as its system Human immunodeficiency virus 1. The data set can be described thus: Resistance index, ratio of EC50 for rilpivirine resistant HIV1 harboring reverse transcriptase E138K mutant infected in human TZM-bl cells to EC50 for HIV1 NL4-3 infected in human TZM-bl cells. Type of data set: functional.
Data set [9] deals with Human immunodeficiency virus 1. In words: Resistance index, ratio of EC50 for rilpivirine resistant HIV1 harboring reverse transcriptase K101E mutant infected in human TZM-bl cells to EC50 for HIV1 NL4-3 infected in human TZM-bl cells. Type of data set: functional.
Data set [10] in a line: Aqueous solubility in pH 7.4 phosphate buffer at 10 mg/ml after 4 hrs by UV-HPLC method. Type of data set: physicochemical. The conditions noted are these: pH 7.4, 4 h.
A short description of data set [11]: Metabolic stability in human liver microsomes assessed as parent compound remaining at 1 uM incubated for 30 mins in presence of NADPH by LC-MS analysis. The data set is classed as ADME. The conditions noted are these: read-out: Stability. The procedure, abridged: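 Compound at 1 µM final with 0.1 mg/mL human liver microsomes, 5 mM MgCl2, 1.0 mM NADPH in 0.1 M potassium phosphate pH 7.4 at 37 °C. Parent measured by LC-MS/MS (MRM, ESI).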

Another data set concerns Liver microsome. In words: Half life in human liver microsomes at 1 uM by LC-MS analysis. Type of data set: ADME. The procedure, abridged: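 Compound at 1 µM final with 0.1 mg/mL human liver microsomes, 5 mM MgCl2, 1.0 mM NADPH in 0.1 M potassium phosphate pH 7.4 at 37 °C. Quenched with ice-cold acetonitrile at 0, 5, 15, 30 and 45 min, in duplicate. Parent measured by LC-MS/MS (MRM, ESI).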

Data set [12] can be described thus: n-octanol-water partition coefficient, logP of compound at pH 7.4 stirred for 24 hrs followed by overnight incubation by HPLC analysis. Type of data set: physicochemical.
A short description of data set [13]: Aqueous solubility in 0.01 M Hcl at pH 2 at 10 mg/ml after 4 hrs by UV-HPLC method. The conditions noted are these: buffer, pH 2, 4 h. The data set is classed as physicochemical.
Data set [14] has as its system Human immunodeficiency virus 1. The data set can be described thus: Antiviral activity against HIV1 NL4-3 harboring reverse transcriptase E138K mutant assessed as inhibition of viral infection in human TZM-bl cells measured after 1 day by luciferase reporter gene assay. Type of data set: functional, organism-based. As to conditions: Human immunodeficiency virus 1, NL4-3, TZM-bl, 24 h. The procedure, abridged:
(§1)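 Single-round infection of TZM-bl cells with 800 TCID50 of NL4-3 or its RT-mutant variants, with compound at various concentrations. After 1 day, medium was replaced by Bright Glo reagent and luminescence was read.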

Data set [15] deals with Human immunodeficiency virus 1. In words: Antiviral activity against HIV1 NL4-3 harboring reverse transcriptase K101E mutant assessed as inhibition of viral infection in human TZM-bl cells measured after 1 day by luciferase reporter gene assay. The data set is classed as functional, organism-based. The conditions noted are these: Human immunodeficiency virus 1, NL4-3, TZM-bl, 24 h. The procedure, abridged: as §1

Data set [16] has as its system Human immunodeficiency virus 1. The data set can be described thus: Antiviral activity against multidrug resistant HIV1 harboring reverse transcriptase L74V/M41L/V106A/T215Y multimutant assessed as inhibition of viral infection in human TZM-bl cells measured after 1 day by luciferase reporter gene assay. Type of data set: functional, organism-based. The conditions noted are these: Human immunodeficiency virus 1, TZM-bl, 24 h.

Data set [17] relates to Human immunodeficiency virus 1. In words: Resistance index, ratio of EC50 for HIV1 NL4-3 harboring reverse transcriptase E138K mutant infected in human TZM-bl cells to EC50 for HIV1 NL4-3 infected in human TZM-bl cells. Type of data set: functional.
The test system of data set [18] is Human immunodeficiency virus 1. The data set can be described thus: Resistance index, ratio of EC50 for HIV1 NL4-3 harboring reverse transcriptase K101E mutant infected in human TZM-bl cells to EC50 for HIV1 NL4-3 infected in human TZM-bl cells. Type of data set: functional.
Data set [19] concerns Human immunodeficiency virus 1. In words: Resistance index, ratio of EC50 for multidrug resistant HIV1 harboring reverse transcriptase L74V/M41L/V106A/T215Y multimutant infected in human TZM-bl cells to EC50 for HIV1 NL4-3 infected in human TZM-bl cells. Type of data set: functional.

Each structure is given as a SMILES string. Values after ≈ are worked out from the molar mass of the structure shown.

For `Cc1cc(CCC#N)cc(C)c1Oc1cc(Nc2ccc(C#N)cc2)c(N)cc1Cl`, the EC50 in data set [1] stood at 11.3 nM; in data set [4], 4.49 nM; in [5], 1.65 nM; in [6] it was 19.7 nM. In addition, the “Ratio CC50/EC50” value in data set [2] was found to be 6303. Besides, the CC50 in data set [3] stood at 10400 nM. The “Ratio EC50” value in [7] amounted to 2.7; in data set [8] it was 1.7; in data set [9], 3.3.

As for `CCNC(=O)c1cc(N)c(Nc2ccc(C#N)cc2)cc1Oc1c(C)cc(CCC#N)cc1C`, the values for the EC50 in [1], in data set [5] and in data set [6] were 4.63 nM, 17.1 nM and 8.59 nM, respectively. Moreover, the “Ratio CC50/EC50” value in data set [2] is reported as 6140. The CC50 in data set [3] amounted to 105000 nM. The solubility was 1.08 µg/mL (≈ 2.38 µM) in data set [10] and 69.4 µg/mL (≈ 153 µM) in [13]. In addition, the remaining at 0.5 h, 1 µM in [11] is 85.2%. Moreover, the “Ratio EC50” value in data set [8] was 1.9; in data set [9], 4. In the data set with Liver microsome, this compound had a t1/2 of 2.88 h. Besides, the logD at 24 h in data set [12] amounted to 3.63.

On to `COc1cc(/C=C/C#N)cc(Br)c1Oc1ccc(N)c(Nc2ccc(C#N)cc2)n1`, for which the EC50 was found to be 3.25 nM in data set [1], 3.5 nM in [14], 3.5 nM in [15] and 3.5 nM in data set [16]. Further, the “Ratio EC50” value in [17], in [18] and in [19] was 1.1 throughout.
